ChEMBL document CHEMBL4000215, “A structure-guided optimization of pyrido[2,3-d]pyrimidin-7-ones as selective inhibitors of EGFRL858R/T790M mutant with improved pharmacokinetic properties” (Eur J Med Chem, 2017)
pIC50: −log10 of the molar value.

Experiments:
A-431 = assay: Antiproliferative activity against human A431 cells harboring wild type EGFR after 72 hrs by SRB assay; assay type: cell-based; conditions: A-431, 72 h
Outline: (§1)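 Cells were cultured in RPMI 1640 with 10% FBS and 1% penicillin-streptomycin at 37 °C in 5% CO2, and their EGFR gene was sequenced before use. They were exposed to a range of compound concentrations for 72 h, and growth was read by sulforhodamine B staining. IC50 came from non-linear regression with a sigmoidal dose-response model.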

NCI-H1975 = assay: Antiproliferative activity against human NCI-H1975 cells harboring EGFR L858R/T790M double mutant after 72 hrs by SRB assay; assay type: functional, cell-based; conditions: NCI-H1975, 72 h; outline: as §1
[1] = molecular target: T1, Epidermal growth factor receptor (Homo sapiens, UniProt P00533); assay: Inhibition of N-terminal 6His/TEV protease cleavage site-tagged wild type human EGFR using poly (Glu,Tyr) 4:1 as substrate after 1 hr by ELISA
T1 sequence (P00533 whole entry, the tested form may be a part): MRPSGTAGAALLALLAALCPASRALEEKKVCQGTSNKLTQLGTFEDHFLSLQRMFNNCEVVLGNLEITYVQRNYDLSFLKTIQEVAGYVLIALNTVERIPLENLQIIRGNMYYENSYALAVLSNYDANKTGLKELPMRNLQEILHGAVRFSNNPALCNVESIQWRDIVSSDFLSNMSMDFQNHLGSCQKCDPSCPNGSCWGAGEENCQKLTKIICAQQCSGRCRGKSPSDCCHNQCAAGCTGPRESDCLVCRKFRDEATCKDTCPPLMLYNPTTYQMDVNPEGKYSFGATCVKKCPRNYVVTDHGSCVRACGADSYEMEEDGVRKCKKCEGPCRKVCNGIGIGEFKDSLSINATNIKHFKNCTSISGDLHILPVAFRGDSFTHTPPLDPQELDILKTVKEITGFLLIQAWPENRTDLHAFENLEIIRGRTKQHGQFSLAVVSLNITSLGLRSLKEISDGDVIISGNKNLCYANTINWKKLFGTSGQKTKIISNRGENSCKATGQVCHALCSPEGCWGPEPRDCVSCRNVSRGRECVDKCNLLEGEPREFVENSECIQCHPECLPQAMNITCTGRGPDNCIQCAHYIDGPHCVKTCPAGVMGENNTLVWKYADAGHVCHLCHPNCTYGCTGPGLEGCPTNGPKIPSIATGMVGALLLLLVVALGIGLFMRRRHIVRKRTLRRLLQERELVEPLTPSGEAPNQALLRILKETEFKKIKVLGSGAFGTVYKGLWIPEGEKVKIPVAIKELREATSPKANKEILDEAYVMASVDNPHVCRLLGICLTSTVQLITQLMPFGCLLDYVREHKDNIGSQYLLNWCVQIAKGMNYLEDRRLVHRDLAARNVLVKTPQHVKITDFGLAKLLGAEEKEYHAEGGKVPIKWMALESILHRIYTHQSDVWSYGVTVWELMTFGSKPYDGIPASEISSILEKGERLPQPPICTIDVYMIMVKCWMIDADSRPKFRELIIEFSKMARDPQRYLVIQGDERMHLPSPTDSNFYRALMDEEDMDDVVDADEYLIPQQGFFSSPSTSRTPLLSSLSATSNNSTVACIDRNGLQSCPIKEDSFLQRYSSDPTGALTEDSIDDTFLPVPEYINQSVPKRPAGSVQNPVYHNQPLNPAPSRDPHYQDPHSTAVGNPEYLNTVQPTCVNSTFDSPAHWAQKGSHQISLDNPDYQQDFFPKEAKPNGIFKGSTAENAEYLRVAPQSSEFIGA

[2] = molecular target: Epidermal growth factor receptor (Homo sapiens, UniProt P00533, L858R/T790M); assay: Inhibition of N-terminal 6His/TEV protease cleavage site-tagged human EGFR L858R/T790M double mutant (696 to 1022 residues) using poly (Glu,Tyr) 4:1 as substrate after 1 hr by ELISA
Chain of Epidermal growth factor receptor (Homo sapiens, UniProt P00533, L858R/T790M) (P00533 25-1210 T790M/L858R limits assumed): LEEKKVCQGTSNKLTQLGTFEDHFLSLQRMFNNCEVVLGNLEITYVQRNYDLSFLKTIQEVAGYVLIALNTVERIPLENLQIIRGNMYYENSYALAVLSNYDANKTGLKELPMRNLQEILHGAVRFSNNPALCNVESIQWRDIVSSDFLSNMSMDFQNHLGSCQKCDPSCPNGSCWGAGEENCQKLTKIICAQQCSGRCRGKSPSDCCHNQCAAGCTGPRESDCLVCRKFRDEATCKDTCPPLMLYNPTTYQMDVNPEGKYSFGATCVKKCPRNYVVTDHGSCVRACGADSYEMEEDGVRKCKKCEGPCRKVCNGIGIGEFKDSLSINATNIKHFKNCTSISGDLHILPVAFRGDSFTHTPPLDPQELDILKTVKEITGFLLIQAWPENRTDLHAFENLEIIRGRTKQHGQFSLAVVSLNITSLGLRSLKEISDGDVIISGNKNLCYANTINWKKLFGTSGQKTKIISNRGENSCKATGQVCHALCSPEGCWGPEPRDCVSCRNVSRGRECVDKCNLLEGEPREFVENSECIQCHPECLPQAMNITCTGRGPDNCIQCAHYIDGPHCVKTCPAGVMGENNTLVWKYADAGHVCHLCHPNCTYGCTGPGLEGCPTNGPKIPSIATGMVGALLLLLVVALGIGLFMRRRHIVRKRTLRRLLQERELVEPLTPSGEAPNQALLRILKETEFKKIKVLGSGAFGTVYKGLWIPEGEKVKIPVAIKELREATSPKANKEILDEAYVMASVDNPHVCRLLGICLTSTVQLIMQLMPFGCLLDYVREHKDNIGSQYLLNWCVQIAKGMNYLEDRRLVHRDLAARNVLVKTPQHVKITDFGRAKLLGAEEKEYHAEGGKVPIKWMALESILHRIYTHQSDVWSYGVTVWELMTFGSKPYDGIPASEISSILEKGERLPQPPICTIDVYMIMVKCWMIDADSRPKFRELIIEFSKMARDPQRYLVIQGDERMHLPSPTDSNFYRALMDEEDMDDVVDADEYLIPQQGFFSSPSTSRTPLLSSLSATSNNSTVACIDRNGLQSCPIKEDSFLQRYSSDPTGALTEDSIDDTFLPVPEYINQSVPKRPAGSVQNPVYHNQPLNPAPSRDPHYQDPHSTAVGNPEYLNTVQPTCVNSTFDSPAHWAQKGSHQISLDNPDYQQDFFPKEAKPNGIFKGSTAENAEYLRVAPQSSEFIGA

[3] = Oral bioavailability in Sprague-Dawley rat at 25 mg/kg administered via gavage by LC-MS/MS analysis; assay type: ADME, organism-based; conditions: in vivo
Outline: (§2)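 Male Sprague-Dawley rats (180-300 g, n = 3 per route) were given a single dose, either 5 mg/kg iv or 25 mg/kg by oral gavage. Vehicle was 5% DMSO, 40% PEG400 and saline. Orbital sinus blood (0.2 mL) was taken into heparinized tubes at 0 min to 24 h. Plasma was stored at -80 °C and assayed by LC-MS/MS, and PK parameters were then calculated.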

[4] = AUC (0 to infinity) in Sprague-Dawley rat at 25 mg/kg administered via oral gavage by LC-MS/MS analysis; assay type: ADME, organism-based; parameters: dose 25 mg/kg, route oral, time infinity; conditions: in vivo; outline: as §2
[5] = Tmax in Sprague-Dawley rat at 25 mg/kg administered via oral gavage by LC-MS/MS analysis; assay type: ADME, organism-based; conditions: in vivo; outline: as §2
[6] = (§3) Apparent clearance in Sprague-Dawley rat at 5 mg/kg, iv by LC-MS/MS analysis; assay type: ADME, organism-based; conditions: Sprague-Dawley, in vivo, read-out: CL(app) (converted); outline: as §2
[7] = (§4) AUC (0 to infinity) in Sprague-Dawley rat at 5 mg/kg, iv by LC-MS/MS analysis; assay type: ADME, organism-based; parameters: dose 5 mg/kg, time infinity, route intravenous; conditions: Sprague-Dawley, in vivo; outline: as §2
[8] = Cmax in Sprague-Dawley rat at 5 mg/kg, iv by LC-MS/MS analysis; assay type: ADME, organism-based; parameters: dose 5 mg/kg, route intravenous; conditions: in vivo; outline: as §2
[9] = Cmax in Sprague-Dawley rat at 25 mg/kg administered via oral gavage by LC-MS/MS analysis; assay type: ADME, organism-based; parameters: dose 25 mg/kg, route oral; conditions: in vivo; outline: as §2
[10] = molecular target: T1, Epidermal growth factor receptor; assay: Inhibition of EGF-stimulated wild type EGFR phosphorylation in human A431 cells at 3 to 300 nM preincubated for 4 hrs followed by EGF stimulation measured after 10 mins by Western blot analysis; conditions: a431, 10 min, 0.3 µM
[11] = molecular target: T1, Epidermal growth factor receptor; assay: Inhibition of EGF-stimulated wild type EGFR in human A431 cells assessed as decrease in ERK phosphorylation at 3 to 300 nM preincubated for 4 hrs followed by EGF stimulation measured after 10 mins by Western blot analysis; conditions: a431, 10 min, 0.3 µM
Rattus norvegicus [12] = assay: as §3; assay type: ADME, organism-based; conditions: in vivo; outline: as §2
Rattus norvegicus [13] = assay: as §4; assay type: ADME, organism-based; parameters: dose 5 mg/kg, time infinity, route intravenous; conditions: in vivo; outline: as §2

Row | pIC50 (A-431) | pIC50 (NCI-H1975) | pIC50 [1] | pIC50 [2] | Structure (SMILES) | further results
1 | 5.85 | 8.70 | 6.48 | – | C=CC(=O)Nc1cccc(-n2c(=O)cc(C)c3cnc(Nc4ccc(N5CCN(C)CC5)cc4OC)nc32)c1 | –
2 | 5.86 | 7.40 | 6.74 | 8.70 | C=CC(=O)Nc1cc(-n2c(=O)cc(C)c3cnc(Nc4ccc(N5CCN(C)CC5)cc4OC)nc32)cc(C(F)(F)F)c1 | inhibition (INH) [10]: Not Active; inhibition (INH) [11]: Not Active
3 | 5.78 | 8.40 | – | – | C=CC(=O)Nc1cccc(-n2c(=O)cc(C)c3cnc(Nc4ccc(N5CC(C)N(C)C(C)C5)cc4OC)nc32)c1 (centres undefined) | –
4 | < 5.00 | 5.28 | – | – | C=CC(=O)N1CC[C@@H](n2c(=O)cc(C)c3cnc(Nc4ccc(N5CCN(C)CC5)cc4OC)nc32)C1 | –
5 | 5.49 | 8.22 | 6.68 | 8.74 | C=CC(=O)Nc1cc(C)cc(-n2c(=O)cc(C)c3cnc(Nc4ccc(N5CCN(C)CC5)cc4OC)nc32)c1 | –
6 | 5.95 | 7.52 | 7.01 | 8.48 | C=CC(=O)Nc1cc(-n2c(=O)cc(C)c3cnc(Nc4ccc(N5CC(C)N(C)C(C)C5)cc4OC)nc32)cc(C(F)(F)F)c1 (centres undefined) | –
7 | 5.84 | 6.92 | 7.62 | 8.62 | C=CC(=O)Nc1cc(C(C)C)cc(-n2c(=O)cc(C)c3cnc(Nc4ccc(N5CCN(C)CC5)cc4OC)nc32)c1 | –
8 | 5.40 | 6.54 | 6.35 | 8.38 | C=CC(=O)Nc1cccc(-n2c(=O)cc(C)c3cnc(Nc4cnn(CCN(C)C)c4)nc32)c1 | –
9 | 5.62 | 7.19 | 7.33 | 8.85 | C=CC(=O)Nc1cccc(-n2c(=O)cc(C)c3cnc(Nc4ccc(N5CCN(C)CC5)nc4)nc32)c1 | –
10 | 6.09 | 10.00 | 7.59 | 9.10 | C=CC(=O)Nc1cc(F)cc(-n2c(=O)cc(C)c3cnc(Nc4ccc(N5CCN(C)CC5)cc4OC)nc32)c1 | –
11 | 6.15 | 7.74 | 6.77 | 8.92 | C=CC(=O)Nc1cccc(-n2c(=O)cc(C)c3cnc(Nc4ccc(N5CCN(C)C(C)C5)cc4OC)nc32)c1 (centres undefined) | –
12 | < 5.00 | 6.12 | – | – | C=CC(=O)N1CC[C@H](n2c(=O)cc(C)c3cnc(Nc4ccc(N5CCN(C)CC5)cc4OC)nc32)C1 | –
13 | 5.94 | 8.40 | 7.24 | 8.74 | C=CC(=O)Nc1cc(Br)cc(-n2c(=O)cc(C)c3cnc(Nc4ccc(N5CCN(C)CC5)cc4OC)nc32)c1 | –
14 | 5.98 | 6.85 | 6.33 | 8.47 | C=CC(=O)Nc1cc(CC)cc(-n2c(=O)cc(C)c3cnc(Nc4ccc(N5CCN(C)CC5)cc4OC)nc32)c1 | –
15 | 5.77 | 7.92 | 7.18 | 8.80 | C=CC(=O)Nc1cc(-n2c(=O)cc(C)c3cnc(Nc4ccc(N5CCN(C)C(C)C5)cc4OC)nc32)cc(C(F)(F)F)c1 (centres undefined) | –
16 | 5.85 | 8.15 | 7.48 | 9.22 | C=CC(=O)Nc1cc(Cl)cc(-n2c(=O)cc(C)c3cnc(Nc4ccc(N5CCN(C)CC5)cc4OC)nc32)c1 | –

Second part, the molecule before the results:

Row | Structure (SMILES) | pIC50 (A-431) | pIC50 (NCI-H1975) | pIC50 [1] | pIC50 [2] | further results
17 | C=CC(=O)Nc1cccc(-n2c(=O)cc(C)c3cnc(Nc4nc5c(s4)CN(C)CC5)nc32)c1 | 5.57 | 8.10 | 6.26 | 8.60 | –
18 | C=CC(=O)Nc1cccc(-n2c(=O)cc(C)c3cnc(Nc4cnn(C5CCN(C)CC5)c4)nc32)c1 | 5.45 | 7.85 | 6.78 | 8.74 | –
19 | C=CC(=O)Nc1cccc(-n2c(=O)cc(C)c3cnc(Nc4ccc(N5CCN(C)CC5)cc4OC)nc32)c1.CS(=O)(=O)O | – | – | – | – | bioavailability [3]: 10.8%; AUC(0-inf) [4]: 243 ng·h/mL; Tmax [5]: 1.56 h; clearance [6]: 190 mL/min/kg; AUC(0-inf) [7]: 450 ng·h/mL; Cmax [8]: 1370 ng/mL; Cmax [9]: 83.1 ng/mL
20 | C=CC(=O)Nc1cc(-n2c(=O)cc(C)c3cnc(Nc4ccc(N5CCN(C)CC5)cc4OC)nc32)cc(C(F)(F)F)c1.CS(=O)(=O)O | – | – | – | – | bioavailability [3]: 16.1%; AUC(0-inf) [4]: 671 ng·h/mL; Tmax [5]: 2 h; clearance [6]: 102 mL/min/kg; AUC(0-inf) [7]: 831 ng·h/mL; Cmax [8]: 2460 ng/mL; Cmax [9]: 161 ng/mL
21 | C=CC(=O)Nc1cccc(-n2c(=O)cc(C)c3cnc(Nc4ccc(N5CCN(C)C(C)C5)cc4OC)nc32)c1.CS(=O)(=O)O (centres undefined) | – | – | – | – | bioavailability [3]: 24.3%; AUC(0-inf) [4]: 526 ng·h/mL; Tmax [5]: 1.67 h; clearance [6]: 197 mL/min/kg; AUC(0-inf) [7]: 433 ng·h/mL; Cmax [8]: 1330 ng/mL; Cmax [9]: 155 ng/mL
22 | C=CC(=O)Nc1cc(-n2c(=O)cc(C)c3cnc(Nc4ccc(N5CCN(C)CC5)cc4OC)nc32)ccc1C | 5.44 | 7.09 | 7.43 | 8.64 | –
23 | C=CC(=O)Nc1cc(-n2c(=O)cc(C)c3cnc(Nc4ccc(N5CC(C)N(C)C(C)C5)cc4OC)nc32)cc(C(F)(F)F)c1.CS(=O)(=O)O (centres undefined) | – | – | – | – | bioavailability [3]: 4.38%; AUC(0-inf) [4]: 89.7 ng·h/mL; Tmax [5]: 6 h; clearance [6]: 205 mL/min/kg; AUC(0-inf) [7]: 410 ng·h/mL; Cmax [8]: 592 ng/mL; Cmax [9]: 17.4 ng/mL
24 | C=CC(=O)Nc1cc(-n2c(=O)cc(C)c3cnc(Nc4ccc(N5CCN(C)C(C)C5)cc4OC)nc32)cc(C(F)(F)F)c1.CS(=O)(=O)O (centres undefined) | – | – | – | – | bioavailability [3]: 5.58%; AUC(0-inf) [4]: 111 ng·h/mL; Tmax [5]: 1.67 h; CL(app) (Rattus norvegicus [12]): 37.5 mL/min/kg; AUC (Rattus norvegicus [13]): 398.48 ng·h/mL; Cmax [8]: 259 ng/mL; Cmax [9]: 21.4 ng/mL
25 | C=CC(=O)Nc1cc(-n2c(=O)cc(C)c3cnc(Nc4ccc(N5CCN(C)CC5)cc4OC)nc32)cc(C(C)(C)C)c1 | 6.18 | 6.71 | < 6.00 | 7.75 | –
26 | C=CC(=O)N1CCC(n2c(=O)cc(C)c3cnc(Nc4ccc(N5CCN(C)CC5)cc4OC)nc32)CC1 | < 5.00 | 5.65 | < 6.00 | < 6.00 | –
27 | C=CC(=O)Nc1cccc(-n2c(=O)cc(C)c3cnc(Nc4ccc(N5CC(C)N(C)C(C)C5)cc4OC)nc32)c1.CS(=O)(=O)O (centres undefined) | – | – | – | – | bioavailability [3]: 13.3%; AUC(0-inf) [4]: 613 ng·h/mL; Tmax [5]: 4 h; clearance [6]: 135 mL/min/kg; AUC(0-inf) [7]: 622 ng·h/mL; Cmax [8]: 772 ng/mL; Cmax [9]: 64.4 ng/mL
28 | C=CC(=O)N1CCC(Cn2c(=O)cc(C)c3cnc(Nc4ccc(N5CCN(C)CC5)cc4OC)nc32)C1 (racemic) | < 5.00 | 6.52 | < 6.00 | 7.20 | –
30 | C=CC(=O)Nc1cccc(Nc2nc(Nc3ccc(N4CCN(C(C)=O)CC4)cc3OC)ncc2C(F)(F)F)c1 [ROCILETINIB] | 5.81 | 7.38 | – | – | –
